# Results: ChEMBL document CHEMBL4819027, “Design, synthesis and biological evaluation of novel 2-(4-(1H-indazol-6-yl)-1H-pyrazol-1-yl)acetamide derivatives as potent VEGFR-2 inhibitors” (Eur J Med Chem, 2021)
# Calls of active or inactive are those of the source. The rule behind the calls is not given here.
# Experiments:
# [1] = biological target: T1, Vascular endothelial growth factor receptor 2 (Homo sapiens, UniProt P35968); experiment: Inhibition of VEGFR2 (unknown origin) incubated for 10 mins followed by kinase substrate addition and measured after 30 mins by caliper mobility shift assay
# T1 sequence (P35968 whole entry): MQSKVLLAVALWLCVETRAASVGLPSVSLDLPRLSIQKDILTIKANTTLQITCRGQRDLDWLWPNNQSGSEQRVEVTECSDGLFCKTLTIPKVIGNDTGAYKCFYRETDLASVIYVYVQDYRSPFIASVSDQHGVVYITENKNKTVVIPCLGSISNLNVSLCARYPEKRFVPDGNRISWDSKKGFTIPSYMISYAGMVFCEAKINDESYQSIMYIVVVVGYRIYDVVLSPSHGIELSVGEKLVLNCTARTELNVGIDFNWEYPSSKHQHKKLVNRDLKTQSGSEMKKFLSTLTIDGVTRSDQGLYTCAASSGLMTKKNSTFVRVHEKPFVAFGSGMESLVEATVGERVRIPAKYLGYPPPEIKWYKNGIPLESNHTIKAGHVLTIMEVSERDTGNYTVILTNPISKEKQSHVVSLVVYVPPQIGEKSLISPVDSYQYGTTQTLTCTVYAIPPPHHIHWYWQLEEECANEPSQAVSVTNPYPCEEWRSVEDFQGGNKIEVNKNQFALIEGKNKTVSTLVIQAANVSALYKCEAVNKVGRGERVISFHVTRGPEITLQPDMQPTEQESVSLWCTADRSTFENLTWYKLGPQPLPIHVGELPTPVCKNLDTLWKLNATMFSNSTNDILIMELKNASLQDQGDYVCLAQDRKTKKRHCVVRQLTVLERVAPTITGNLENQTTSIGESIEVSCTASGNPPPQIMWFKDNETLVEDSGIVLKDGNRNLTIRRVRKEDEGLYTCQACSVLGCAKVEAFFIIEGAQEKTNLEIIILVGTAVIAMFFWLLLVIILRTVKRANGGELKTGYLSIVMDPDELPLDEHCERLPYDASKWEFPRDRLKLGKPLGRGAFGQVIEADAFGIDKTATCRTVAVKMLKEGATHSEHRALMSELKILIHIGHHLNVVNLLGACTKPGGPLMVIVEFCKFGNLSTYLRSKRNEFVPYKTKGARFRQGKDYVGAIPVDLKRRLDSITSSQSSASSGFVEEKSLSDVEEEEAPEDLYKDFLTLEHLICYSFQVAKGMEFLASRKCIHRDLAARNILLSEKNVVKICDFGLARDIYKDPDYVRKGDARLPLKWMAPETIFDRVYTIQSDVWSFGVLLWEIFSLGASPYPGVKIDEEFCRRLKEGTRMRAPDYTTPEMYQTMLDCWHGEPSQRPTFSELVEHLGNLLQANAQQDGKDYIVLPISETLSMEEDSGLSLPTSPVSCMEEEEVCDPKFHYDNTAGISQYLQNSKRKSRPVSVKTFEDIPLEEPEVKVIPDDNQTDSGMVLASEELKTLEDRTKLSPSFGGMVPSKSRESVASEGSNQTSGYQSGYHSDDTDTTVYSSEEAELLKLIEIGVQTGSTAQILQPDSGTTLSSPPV
# HT-29 = experiment: Antiproliferative activity against human HT-29 cells assessed as cell growth inhibition after 72 hrs by MTT assay; assay type: functional, cell-based; conditions: HT-29, 72 h
# In short: (§1)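 Log-phase cells were seeded at 5 × 10³ per well and attached 24 h. HT-29 and GES-1 were grown in DMEM-based medium, A549/HepG2/HGC-27 in RPMI-1640, HUVEC in ECM with ECGS; all media had 10% FBS. Cells were exposed to graded compound concentrations for 72 h at 37 °C. MTT (5 mg/mL stock) was added for 4 h, formazan dissolved in DMSO, and A490 read. IC50 was obtained by nonlinear sigmoidal regression; mean ± S.E. of three experiments.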
# A549 = experiment: Antiproliferative activity against human A549 cells assessed as cell growth inhibition after 72 hrs by MTT assay; assay type: functional, cell-based; conditions: A549, 72 h; in short: as §1
# HGC-27 [2] = experiment: Antiproliferative activity against human HGC-27 cells assessed as cell growth inhibition after 72 hrs by MTT assay; assay type: functional, cell-based; conditions: HGC-27, 72 h; in short: as §1
# HGC-27 [3] = experiment: Inhibition of cell migration at human HGC-27 cells measured up to 24 hrs by microscopic based wound healing assay; assay type: functional; conditions: dose 0.1-1 µM, time hrs <=24
# In short: (§2)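 HGC-27 grown to 80–90% confluence in 6-well plates, serum-starved 12 h, scratched with 200 µL tip (~1 mm lane). Washed, then given complete medium alone or with compound (0.1, 0.5, 1 µM) or sorafenib positive control. Imaged by inverted microscope at 0, 6 and 24 h; relative scratch closure quantified; mean ± SD, three independent experiments.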
# HGC-27 [4] = experiment: Inhibition of cell migration at human HGC-27 cells in 0.1 to 1 uM measured up to 24 hrs by microscopic based wound healing assay; assay type: functional; conditions: dose 0.1-1 µM, time hrs <=24, TDE = time-dependent effect; in short: as §2
# HGC-27 [5] = experiment: Antimigratory activity against human HGC-27 cells assessed as relative closure of scratches at 0.5 uM measured after 6 hrs by scratch wound healing assay relative to control; assay type: functional
# In short: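 HGC-27 monolayers at 80–90% confluence were serum-starved 12 h, then scratched to give 1 mm lanes. After a PBS wash, cells received complete medium with or without compound (0.1, 0.5, 1 μM). Wounds were imaged at 0, 6 and 24 h. Relative scratch closure was quantified against untreated control; mean ± SD of three experiments.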
# HGC-27 [6] = experiment: Antimigratory activity against human HGC-27 cells assessed as reduction in cell migration measured after 24 hrs by crystal violet staining microscopy based transwell migration assay; assay type: functional; conditions: dose 0.1-1 µM
# HGC-27 [7] = experiment: Antimigratory activity against human HGC-27 cells assessed as number of migration cells at 0.5 uM measured after 24 hrs by transwell migration assay (reference value: 320); assay type: functional
# HGC-27 [8] = experiment: Antiinvasive activity against human HGC-27 cells assessed as reduction in cell invasion measured after 24 hrs by transwell invasion assay; assay type: functional, cell-based
# In short: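 Transwell inserts (12 μm pore) were precoated with Matrigel. HGC-27 cells at 5 × 10⁵ cells/mL were placed in the upper well in serum-free medium with compound (0.1, 0.5, 1 μM). The lower chamber held RPMI-1640 with 10% FBS. After 24 h at 37 °C, invaded cells were methanol-fixed and stained with 0.1% crystal violet. Cells were counted in three random fields; three independent experiments, mean ± SD.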
# HGC-27 [9] = experiment: Induction of apoptosis in human HGC-27 cells assessed as early apoptotic cells level at 0.5 uM incubated for 24 hrs by propidium iode and annexin V-FITC staining based flow cytometry (reference value: 1.48%); assay type: functional
# In short: (§3)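 HGC-27 cells (1.0 × 10⁶ per 60 mm dish) were treated 24 h with 0.1% DMSO or compound (0.1, 0.5, 1 μM). Cells were stained with Annexin V-FITC in HEPES/NaCl/CaCl₂ binding buffer (pH 7.4) for 15 min at room temperature, then with PI for 10 min. About 10 000 events were acquired by flow cytometry to give viable, early apoptotic, late apoptotic and necrotic fractions.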
# HGC-27 [10] = experiment: Induction of apoptosis in human HGC-27 cells assessed as late apoptotic cells level at 0.5 uM incubated for 24 hrs by propidium iode and annexin V-FITC staining based flow cytometry (reference value: 0.86%); assay type: functional; in short: as §3
# HGC-27 [11] = experiment: Induction of apoptosis in human HGC-27 cells assessed as necrotic cells level at 1 uM incubated for 24 hrs by propidium iode and annexin V-FITC staining based flow cytometry (reference value: 1.64%); assay type: functional; in short: as §3
# HGC-27 [12] = experiment: Induction of apoptosis in human HGC-27 cells assessed as necrotic cells level at 0.5 uM incubated for 24 hrs by propidium iode and annexin V-FITC staining based flow cytometry (reference value: 1.64%); assay type: functional; in short: as §3
# HGC-27 [13] = experiment: Induction of apoptosis in human HGC-27 cells assessed as early apoptotic cells level incubated for 24 hrs by propidium iode and annexin V-FITC staining based flow cytometry; assay type: functional, cell-based; conditions: dose 0.1-1 µM; in short: as §3
# HGC-27 [14] = experiment: Induction of intracellular ROS generation in human HGC-27cells assessed as increase in fluorescence intensity at 0.5 uM incubated for 24 hrs by DCFH-DA staining-based flow cytometric analysis (reference value: 712); assay type: functional
# [15] = biological target: T1, Vascular endothelial growth factor receptor 2; experiment: Inhibition of VEGFR2 in human HGC-27 cells assessed as downregulation of PI3K phosphorylation at Tyr607 at 0.1 to 1 uM after 24 hrs by Westernblot analysis; assay type: cell-based; conditions: dose 0.1-1 µM
# In short: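 HGC-27 cells (1.0 × 10⁶ per 60 mm dish) were treated 24 h with 0.1% DMSO or compound (0.1, 0.5, 1 μM). RIPA lysates with phosphatase inhibitor were quantified by BCA and resolved on 8–12% SDS-PAGE onto nitrocellulose. Blots were probed for p-VEGFR-2 (Tyr1175), p-PI3K (Tyr607), p-AKT (Thr308) and p-mTOR (Ser2448), with ECL detection and densitometry; mean ± SEM.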
# HUVEC = experiment: Antiangiogenic activity against HUVEC cells assessed as reduction in VEGF-induced tube surface area at 1 to 10 uM incubated for 12 hrs by matrigel-based assay; assay type: functional, cell-based; conditions: Homo sapiens, dose 1-10 µM
# In short: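 HUVECs at 4 × 10⁵ cells/mL seeded on Matrigel that had been polymerized 1 h at 37 °C. Cells were stimulated with 20 ng/mL VEGF and treated with compound (1, 2.5, 5 and 10 μM) or 0.1% DMSO vehicle for 12 h at 37 °C. Tubes were imaged by inverted microscopy. Tube length, surface area and branch points were quantified as pixel area.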
# [16] = biological target: T1, Vascular endothelial growth factor receptor 2; experiment: Inhibition of VEGFR2-mediated angiogenesis in HUVEC cells assessed as reduction of phosphorylation of VEGFR-2 after 24 hrs by Westernblot analysis relative to control; assay type: cell-based; conditions: dose 1-10 µM
# In short: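 HUVECs seeded at 1.0×10^6 cells/dish in ECM with 1% ECGS, 10% FBS; treated 24 h with test compound (1, 5, 10 µM), 0.1% DMSO vehicle or 10 µM sorafenib. Lysed in RIPA with PMSF and phosphatase inhibitor; 8–12% SDS-PAGE, nitrocellulose, milk block, CST primaries overnight 4 °C, HRP secondaries, ECL; p-VEGFR-2 (Tyr1175) densitometry; at least triplicate.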
smiles,measurement,setting,value
CC(=O)Nc1n[nH]c2cc(-c3cnn(CC(=O)Nc4ccc(C)c(C(F)(F)F)c4)c3)ccc12,IC50,[1],1.6 nM
same,IC50,HT-29,2970 nM
same,IC50,A549,4310 nM
same,IC50,HGC-27 [2],360 nM
same,inhibition,HGC-27 [3],Dose-Dependent Effect
same,inhibition,HGC-27 [4],Tde
same,inhibition at 0.5 µM,HGC-27 [5],9.5%
same,inhibition,HGC-27 [6],Dose-Dependent Effect
same,Activity,HGC-27 [7],87
same,inhibition,HGC-27 [8],Dose-Dependent Effect
same,Activity,HGC-27 [9],8.35%
same,Activity,HGC-27 [10],11.2%
same,Activity,HGC-27 [11],9.59%
same,Activity,HGC-27 [12],10.8%
same,Activity,HGC-27 [13],Dose-Dependent Effect
same,Flu intensity,HGC-27 [14],945
same,inhibition,[15],Active
same,Activity,HUVEC,Active
same,inhibition,[16],Dose-Dependent Effect
